# Screening results as filed in PubChem BioAssay.
# NPY-Y1 PAM-ag: potentiates or activates human NPY-Y1 receptor; P25929; NPY-Y1 expressing cells, potentiator/agonist activation; activation, % at 3.6 µM; actives 0.37% (n = 220,000); AID 1304; in the data active = activation above about 33%, passing the limit was not always enough;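 note: cells stimulated with NPY at EC10 then isoproterenol at EC100; 0% = low agonist plus stimulus and 100% = saturating agonist plus stimulus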
# Target sequence (P25929 whole entry, looked up): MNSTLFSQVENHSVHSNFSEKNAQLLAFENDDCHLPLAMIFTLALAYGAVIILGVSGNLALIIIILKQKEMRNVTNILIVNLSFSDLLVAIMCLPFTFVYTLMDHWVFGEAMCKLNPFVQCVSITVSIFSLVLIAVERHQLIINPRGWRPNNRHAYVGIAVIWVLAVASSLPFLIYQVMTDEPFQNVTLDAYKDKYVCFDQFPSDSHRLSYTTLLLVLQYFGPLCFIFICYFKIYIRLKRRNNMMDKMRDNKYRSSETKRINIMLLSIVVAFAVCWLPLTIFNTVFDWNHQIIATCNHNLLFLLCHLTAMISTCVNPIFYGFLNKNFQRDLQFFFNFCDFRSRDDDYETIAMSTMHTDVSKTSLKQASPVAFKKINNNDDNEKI
# NPY2 pot ag: human NPY-Y2 potentiation or agonism, primary screen; P49146; cells expressing NPY-Y2, potentiator/agonist read-out; activation, % at 3.6 µM; actives 0.45% (n = 220,000); in the data active = activation above about 27%;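 note: cells stimulated with NPY near EC25 plus isoproterenol at EC100; 0% = vehicle plus submaximal agonist and 100% = vehicle plus saturating agonist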
# NPY Y2 blocker: NPY-Y2 (human) receptor antagonism; NPY-Y2 expressing cells, antagonist mode; P49146; actives 0.99% (n = 140,000); inhibition, % at 2.7 µM; in the data active = inhibition above about 17%;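 note: 0% = vehicle with agonist challenge and 100% = reference antagonist with challenge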
# NPY Y1 blocker: antagonists of human neuropeptide Y receptor Y1. P25929. HEK293-CNG Y1 cells, membrane potential fluorescence; NPY at EC95, then isoproterenol. inhibition, % at 3.6 µM. actives 1% (n = 200,000). AID 1040;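 active = inhibition above the campaign mean inhibition of all tested compounds plus 3 SD, cut at about 20% in these data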;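 note: 0% = DMSO wells given NPY plus isoproterenol and 100% = isoproterenol alone without NPY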
#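 Material: HEK293 cells with Y1 receptor plus CNG channel; times: compound incubation 1 h at room temperature, readout 45 min post-stimulation; signal: fluorescence, membrane potential probe; read-out basis: fluorescence ratio normalized to % inhibition between controls; benchmarks: full-block control isoproterenol-only wells, zero-block control NPY plus isoproterenol wells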
# * = called active by the depositor; / = no result given. Rows were chosen to be rich in hits. Some 1.9% of all compounds tested hit in one or more screens of this group.
SMILES,NPY-Y1 PAM-ag,NPY2 pot ag,NPY Y2 blocker,NPY Y1 blocker
COc1ccc(C(CNC(=O)c2cc3ccccc3cc2OC)N2CCCC2)cc1 (centres undefined),-35,-30,18*,28*
CCCCN1C(=O)C(NC(C)=O)c2cc(Br)ccc21 (centres undefined),14,-4,20*,27*
COc1ccc(CCNCC(O)COc2cccc(Br)c2)cc1OC (centres undefined),105*,82*,/,/
N#Cc1ncc(Cl)c2ccccc12,-2,0,/,/
Cc1ccc(OCCN2CCN(c3nc(NCc4ccco4)c4ccccc4n3)CC2)cc1,-58,-7,30*,34*
COc1ccccc1NC(=O)Cc1noc(CSc2cccc[n+]2[O-])n1,11,-5,-1,4
Cc1cccc(N2C(=O)C(Oc3ccc(Cl)cc3Cl)C2C=O)c1C (centres undefined),54*,10,-2,0
Cc1ccc(Nc2c(-c3ccc(N4CCOCC4)cc3)nc3cnccn23)cc1,14,4,/,/
CCOc1ccc(Oc2c(/C=N/NC(=O)COc3ccccc3OC)c(C)nn2-c2ccccc2)cc1,-15,-17,26*,30*
O=C1C=C(NCc2ccc(Cl)cc2Cl)C2(CCCCC2)O1,-19,8,26*,26*
Cc1ccc(Cn2ncc3c(N4CCOCC4)ncnc32)cc1,8,-11,1,2
C=CCc1cc(C)ccc1OCC(O)CN1CCN(c2ccccc2)CC1 (centres undefined),54*,56*,9,-7
Cc1ccc(NCc2nnc(SCC(=O)O)n2Cc2ccccc2)cc1Cl,-14,1,/,0
Cc1ccc(CSc2nc3ccccc3c(=O)n2CCCC(=O)NCc2ccco2)cc1,12,-16,-1,1
CC(C)(C)N(NC(=O)Nc1ccccc1)C(=O)c1ccccc1,3,-7,1,-1
N#Cc1c(N2CCCCC2)nc(N2CCCCC2)c2c1CCN(Cc1ccccc1)C2,-33,-4,25*,23*
CC(C)(C)N(NC(=O)c1ccccc1)C(=O)c1cccc(C(=O)N(NC(=O)c2ccccc2)C(C)(C)C)c1,-24,-16,20*,41*
O=C(CN1c2ccccc2Sc2ccccc21)NNC(=O)Nc1ccc(Cl)cc1,61*,57*,/,/
O=C(N/N=C/c1ccccc1[N+](=O)[O-])c1cnccn1,20,14,/,/
CC(C)CCNC(=O)c1cccc(S(=O)(=O)N2CCc3ccccc32)c1,-3,-9,4,4
Cc1ccc(NC(=O)C(C)OC(=O)c2ccc(NS(=O)(=O)c3ccc(F)c(F)c3)cc2)cc1 (centres undefined),9,21,0,1
CCOC(=O)c1sc(NC(=O)CN2C(=O)NC3(CCCCCCC3)C2=O)c(C(=O)OCC)c1C,68*,102*,/,/
O=C(c1ccc2c(c1)OCO2)N(CC1CCCO1)C1(C(=O)NC2CCCCC2)CCCCC1 (centres undefined),-10,-7,29*,22*
COc1ccc(NC(=O)CC2C(=O)N(c3ccc(Cl)cc3)C(=S)N2CCc2ccncc2)cc1 (centres undefined),32,13,-2,-10
COc1ccc(C(=S)N2CCN(c3ccccc3Cl)CC2)cc1OC,-14,-12,/,/
SMILES,NPY-Y1 PAM-ag,NPY2 pot ag,NPY Y2 blocker,NPY Y1 blocker
CCN(CC1COc2ccccc2O1)C(=S)Nc1ccccc1 (centres undefined),46*,-4,6,-2
C[C@@H]1C=C[C@](Cc2ccccc2)(C(=O)NCCc2c[nH]c3ccccc23)N1C(=O)c1ccccc1,-30,0,19*,35*
O=C(Nc1ccc(C#Cc2ccccc2)cc1)C1CC1,78*,38*,-3,-6
O=C(COC(=O)/C=C/c1ccc2c(c1)OCO2)Nc1ccccc1,-17,-22,/,10
O=C1OCCN1C(=O)[C@H]1[C@H](c2ccc([N+](=O)[O-])cc2)C(c2cccc(Cl)c2)=NN1c1ccccc1,29,31*,-1,-7
Cc1cccc(N2CCN(Cc3nc(-c4ccccc4Cl)oc3C)CC2)n1,-18,-39,/,20*
N#CCSc1nnc(COc2cccc3ccccc23)n1-c1ccccc1,31,8,15,2
COC(=O)C1=C(C)NC2=C(C(=O)CCC2)C1c1cn(Cc2ccc(Cl)cc2Cl)nc1-c1ccccc1 (centres undefined),-66,-28,19*,65*
CCC(=O)N1CCN(c2ccccc2NC(=O)c2cccc(C)c2)CC1,-14,-8,4,5
OC(CNCCNc1ncccc1C(F)(F)F)COc1ccc(F)cc1 (centres undefined),86*,61*,/,/
CCOC(=O)C1CCCN(C(=S)NC2CCCC2)C1 (centres undefined),-8,-7,/,6
COc1ccc(C(=O)C2CCCN(Cc3c[nH]c4ccccc34)C2)c(OC)c1 (centres undefined),-27,-18,/,1
Cc1ccc(Cn2c(=N)n(CC(O)COc3ccccc3)c3ccccc32)cc1 (centres undefined),-57,-25,34*,36*
COc1ccccc1NC(=O)CSc1nc2ccccc2cc1Cc1ccccc1,-70,-8,21*,26*
CCOC(=O)CSc1nnc(-c2ccc(S(=O)(=O)NCc3cccs3)cc2)o1,91*,88*,3,-17
CCOC(=O)/C(N=Nc1ccc2c(c1)OCO2)=C(\C)O,6,7,/,1
Cc1[nH]c(=S)c(C#N)c(-c2ccco2)c1C(=O)N(C)C,7,-1,/,5
COc1cccc(CNc2cc(CSc3ccc(Cl)cc3)nc(C)n2)c1,-58,-12,21*,21*
O=C1CCC(=O)N1c1nc2n(n1)C(c1ccccc1)C=C(c1ccc(Br)cc1)N2 (centres undefined),89*,7,0,-6
CNC(=S)N(CCc1c(C)[nH]c2ccc(Cl)cc12)Cc1cccs1,49*,44*,/,-12
CN(C(=O)c1ccc2c(c1)OCO2)C1(C(=O)NC2CCCC2)CCCCC1,-15,4,2,2
Cc1ccc(-c2nc(CN(C)C3CCOC3)c(C)o2)s1 (centres undefined),-7,-16,/,-3
Cc1ccc(S(=O)(=O)NN2C(=O)/C(=C/c3cccn3C)SC2=S)cc1,-42,-26,9,28*
CCC(=O)N1CCN(c2ccccc2NC(=O)Cc2ccccc2)CC1,-17,-17,16,24*
COC(=O)CSc1nnc(-c2ccc(S(=O)(=O)NCc3ccccc3Cl)cc2)o1,80*,81*,0,-17
SMILES,NPY-Y1 PAM-ag,NPY2 pot ag,NPY Y2 blocker,NPY Y1 blocker
CCOC(=O)c1cc(-c2ccc(OC)cc2)nc2c1c(C)nn2CCC#N,-22,-17,20*,26*
Cc1ccc(S(=O)(=O)N(C)C)cc1NC(=O)c1c(-c2c(F)cccc2Cl)noc1C,14,5,/,/
CC(=O)Nc1ccc(S(=O)(=O)N2CCN(c3cc(C)nc4ccccc34)CC2)cc1,3,14,-1,6
Cc1cc(SCC(=O)NN)c2cc(Br)ccc2n1,23,-23,/,/
CCOc1cc(C2C(C(=O)c3ccco3)=C(O)C(=O)N2CCc2ccccc2)ccc1O (centres undefined),-31,-24,36*,39*
CCN(CC)C(=O)CNc1ccc(C(F)(F)F)cc1[N+](=O)[O-],1,10,9,-4
O=[N+]([O-])c1cc(/C=N/NC(=S)Nc2ccccc2Cl)ccc1Cl,41*,36*,/,-7
CCOc1ccc(NC(=O)C(=S)NC2CCCCC2)cc1,15,4,/,-1
